Measured values taken from the RNAGym collection of RNA variant scans (doi:10.1126/science.aae0568).
Fewer inactive variants are shown than the library holds.

B1: tRNA (parent)
chain: GUUCCGUUGGCGUAAUGGUAACGCGUCUCCCUCCUAAGGAGAAGACUGCGGGUUCGAGUCCCGUACGGAACG

Variants of: B1
Test: yeast fitness relative to wild type (ratio to wild type); higher = fitter; tRNA-Arg(CCU), competitive growth, 37 C, YPD
Summary of the method: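 Genotype frequency changes were the basis for Darwinian fitness relative to wild type. The frequencies came from 100-nucleotide paired-end sequencing of gene amplicons from the start population and each end population of pooled yeast strains with tRNA-Arg(CCU) gene variants at the native locus. Competition ran in YPD at 37°C for 24 hours in six replicates, genotypes needed ≥ 100 starting reads, and estimates < 0.5 were set to 0.5.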

First: A15C C33U
Second: A15C C33G
The yeast fitness of the first is higher: 0.572 for the first, 0.505 for the second.

Compared with A15C C61A, A15C C61U is lower in yeast fitness: 0.761 for the first, 0.713 for the second.

A15C G17U U19A C31U C34A and A15C A21U C34A cannot be ordered by yeast fitness: at most 0.5 for the first, at most 0.5 for the second.

A15C G17C A45U and A15C C29U C31U cannot be ordered by yeast fitness: at most 0.5 for the first, at most 0.5 for the second.

Compared with A15C C33G G38C C62A, A15C A21U C24A C33A C66A is lower in yeast fitness: 0.551 for the first, at most 0.5 for the second.

First: A14U U19A C24U C55G A70U
Second: A15C C34G C49G C66G G68C
The yeast fitness of the first is lower: 0.532 for the first, 0.612 for the second.

A15C G18A C24G and A14U U47A G67A cannot be ordered by yeast fitness: at most 0.5 for the first, at most 0.5 for the second.

First: A15C G44A
Second: A15C A42G A43G
The yeast fitness of the first is higher: 0.707 for the first, at most 0.5 for the second.

A15C A21U C24A C33A C61U and A15C A57U C62G cannot be ordered by yeast fitness: at most 0.5 for the first, at most 0.5 for the second.

Compared with A14U U26C C49A, A14U G38A is higher in yeast fitness: at most 0.5 for the first, 0.573 for the second.

A15C G23A C24G C46G C55G and A15C A43G C46A A70C cannot be ordered by yeast fitness: at most 0.5 for the first, at most 0.5 for the second.

A14U U26A A42G U59G C60U and A15C A20C G41C cannot be ordered by yeast fitness: at most 0.5 for the first, at most 0.5 for the second.

A14U G17U C24A C30G and A14U G17A G23A G63A cannot be ordered by yeast fitness: at most 0.5 for the first, at most 0.5 for the second.

Compared with A15C A21U A70G, A15C C22G A43C G50A is higher in yeast fitness: at most 0.5 for the first, 0.556 for the second.

Going from A15C A40U G63A A65G G67A to A15C C22G C33U U59G C62G, the yeast fitness rises from at most 0.5 to 0.981.

A15C A20U C31G G48C A65U and A14U U47G A65U cannot be ordered by yeast fitness: at most 0.5 for the first, at most 0.5 for the second.

First: A15C A20C G39C
Second: A15C A69U
The yeast fitness of the first is lower: at most 0.5 for the first, 0.892 for the second.

Going from A15C A69C to A15C C27G C49G, the yeast fitness falls from 0.672 to 0.551.

First: A15C G41C C46A
Second: A14U G17C
The yeast fitness of the first is lower: at most 0.5 for the first, 0.514 for the second.

Going from A15C C27U to A14U G18C A36G, the yeast fitness falls from 0.724 to at most 0.5.

Compared with A15C A21U A36C C49U A69U, A15C G25A C61U is higher in yeast fitness: at most 0.5 for the first, 0.664 for the second.

First: A15C A37C A42U
Second: A15C A36G C49U
The yeast fitness of the first is lower: at most 0.5 for the first, 0.533 for the second.

First: A15C G23C C31A
Second: A15C C24U A42C
The yeast fitness of the first is lower: at most 0.5 for the first, 0.62 for the second.

Compared with A14U G18A A40G C62A, A14U G50U is higher in yeast fitness: at most 0.5 for the first, 0.601 for the second.

Going from A14U U26C A42U to A15C C46A G56C A70G, the yeast fitness falls from 0.676 to at most 0.5.

A14U G38A G58A and A15C C24U A45G G52A cannot be ordered by yeast fitness: at most 0.5 for the first, at most 0.5 for the second.

Going from A15C C22A C31A G38C to A15C G50C, the yeast fitness rises from at most 0.5 to 0.672.

A15C G50C U53A C66A and A15C C46U C49U G50A cannot be ordered by yeast fitness: at most 0.5 for the first, at most 0.5 for the second.

Going from A15C G41C A45C C62U to A14U G18C U35G C49A G68A, the yeast fitness rises from at most 0.5 to 0.59.

Compared with A15C A42C G48A G50C A65G, A15C A45G G68A is lower in yeast fitness: 0.561 for the first, at most 0.5 for the second.

Compared with A15C A42G G67U, A15C A42G G67C is lower in yeast fitness: 0.522 for the first, at most 0.5 for the second.

A14U G63C and A14U G63A cannot be ordered by yeast fitness: at most 0.5 for the first, at most 0.5 for the second.

Compared with A15C G48C G68U, A15C C27U G58C is higher in yeast fitness: 0.548 for the first, 0.599 for the second.

Going from A15C C22G U32C G41A to A15C A37C G41C C66A, the yeast fitness rises from at most 0.5 to 0.589.

Compared with A15C A20C C29A A57G, A15C G17A U35A is lower in yeast fitness: 0.561 for the first, at most 0.5 for the second.

Compared with A15C C34A C46U, A15C A37G A57C A69C is higher in yeast fitness: 0.614 for the first, 0.794 for the second.

A14U G25A C27U C55G and A15C G44A G67A cannot be ordered by yeast fitness: at most 0.5 for the first, at most 0.5 for the second.

Going from A15C C30U A42U C49G to A14U U26A A45U U53C, the yeast fitness rises from at most 0.5 to 0.597.

Compared with A14U G68C A70G, A15C G48C is higher in yeast fitness: at most 0.5 for the first, 0.69 for the second.

A15C C24G A45G G52A C60A and A15C C24A C46A A57C A69U cannot be ordered by yeast fitness: at most 0.5 for the first, at most 0.5 for the second.

First: A14U U16G U19A A42G C61G
Second: A15C A42C G48A G50C
The yeast fitness of the first is lower: 0.535 for the first, 0.587 for the second.

A15C C60U A69G and A14U U16A U26G C29G cannot be ordered by yeast fitness: at most 0.5 for the first, at most 0.5 for the second.

Going from A15C A65C to A15C A65U, the yeast fitness rises from 0.713 to 0.841.

Compared with A15C C34G C49G U54C C66G G68C, A15C C30U is higher in yeast fitness: at most 0.5 for the first, 0.572 for the second.

Going from A15C C30G to A15C G25A U26C A69U, the yeast fitness falls from 0.541 to at most 0.5.

A14U U53G C61U A70G and A15C A36C G38C C55U C66U cannot be ordered by yeast fitness: at most 0.5 for the first, at most 0.5 for the second.

Compared with A15C C31G C33G C55U C61U, A15C G17U C46U is higher in yeast fitness: 0.504 for the first, 0.633 for the second.

A15C C27A U32G C60G and A15C A21G A36G C49U G67U cannot be ordered by yeast fitness: at most 0.5 for the first, at most 0.5 for the second.

A14U G18A A21U A42G G68A and A15C G41C C49U G68C cannot be ordered by yeast fitness: at most 0.5 for the first, at most 0.5 for the second.

A15C C22G A43C G50A U59C and A15C G48C C66U G67C cannot be ordered by yeast fitness: at most 0.5 for the first, at most 0.5 for the second.

First: A15C C27A C33U C34A C61U
Second: A15C G41C A45C
The yeast fitness of the first is higher: 0.509 for the first, at most 0.5 for the second.

First: A14U U35A A43C
Second: A15C G25C
The yeast fitness of the first is lower: at most 0.5 for the first, 0.709 for the second.

Compared with A14U U16A C33G A45C A69U, A15C G51C is higher in yeast fitness: at most 0.5 for the first, 0.504 for the second.

Going from A14U G23A A36G to A14U U35C, the yeast fitness rises from at most 0.5 to 0.601.

A14U U35G and A14U G48C A70C cannot be ordered by yeast fitness: at most 0.5 for the first, at most 0.5 for the second.

A14U G23A A40U G48C C55U C61G and A15C C24A U59C C62U cannot be ordered by yeast fitness: at most 0.5 for the first, at most 0.5 for the second.

A15C C31U C55G and A15C C55A A65C cannot be ordered by yeast fitness: at most 0.5 for the first, at most 0.5 for the second.

Compared with A15C A40G A65G, A15C A21G C22U C49U is lower in yeast fitness: 0.511 for the first, at most 0.5 for the second.

Compared with A15C C31G U32A C33U C34G, A14U G23A C29G C46A C55G is higher in yeast fitness: at most 0.5 for the first, 0.57 for the second.

Going from A15C G17A G68A to A14U U19A G23C C29A C66A, the yeast fitness rises from at most 0.5 to 0.549.

Compared with A15C G48A C49U U64G C66U, A14U G18A U35A C46G A69U is higher in yeast fitness: at most 0.5 for the first, 0.591 for the second.

First: A15C G17C C31A U32C G44C
Second: A15C A20U C31G
The yeast fitness of the first is lower: at most 0.5 for the first, 0.562 for the second.

Going from A14U G17A U59C C61U to A15C A20G G25C C29U U35C A43U, the yeast fitness falls from 0.653 to at most 0.5.

Going from A14U G44C to A14U G44A, the yeast fitness falls from 0.673 to 0.582.

A15C C29A U54A and A14U G38C C62A G67C cannot be ordered by yeast fitness: at most 0.5 for the first, at most 0.5 for the second.

First: A15C C22G
Second: A15C C22U
The yeast fitness of the first is lower: 0.658 for the first, 0.689 for the second.

A15C C24G A45G G56A A69C and A14U U26G A37C cannot be ordered by yeast fitness: at most 0.5 for the first, at most 0.5 for the second.

First: A14U U28A
Second: A15C A21C A36U U47C G63A
The yeast fitness of the first is higher: 0.579 for the first, 0.578 for the second.

A15C C31G C49U U64C G67A and A15C G44A A57C cannot be ordered by yeast fitness: at most 0.5 for the first, at most 0.5 for the second.

Going from A14U U16A to A15C C24G, the yeast fitness falls from 0.667 to 0.557.

First: A15C A20G
Second: A15C A20U
The yeast fitness of the first is higher: 0.78 for the first, 0.63 for the second.

First: A15C G18C A40U
Second: A15C G17A A65G
The yeast fitness of the first is lower: at most 0.5 for the first, 0.576 for the second.

A15C C29G G44C A45U U47A A70C and A14U G23A C27A G58C C61U cannot be ordered by yeast fitness: at most 0.5 for the first, at most 0.5 for the second.

First: A15C A21U
Second: A14U U53A A65U
The yeast fitness of the first is higher: 0.546 for the first, at most 0.5 for the second.

First: A15C G38A
Second: A14U U32G G52A G63C
The yeast fitness of the first is higher: 0.581 for the first, at most 0.5 for the second.

A15C A20G G23A C46A C49G G50A A65U A70U and A14U G18C U35G C49A C60G G68A cannot be ordered by yeast fitness: at most 0.5 for the first, at most 0.5 for the second.

First: A15C C22U A42U U47A
Second: A15C C22G G58C C62U
The yeast fitness of the first is higher: 0.511 for the first, at most 0.5 for the second.

Going from A15C G23C to A15C A43G, the yeast fitness rises from 0.555 to 0.689.

First: A15C A43U
Second: A14U U26A C30U A69C
The yeast fitness of the first is higher: 0.653 for the first, at most 0.5 for the second.

A15C G18A U35C and A14U G48C C66A cannot be ordered by yeast fitness: at most 0.5 for the first, at most 0.5 for the second.

A15C C22G A57C G63C C66U and A14U G23A C29G C46A C55G A57U C62U cannot be ordered by yeast fitness: at most 0.5 for the first, at most 0.5 for the second.

A15C A65U G67U and A15C C34U C55A cannot be ordered by yeast fitness: at most 0.5 for the first, at most 0.5 for the second.

Going from A15C C46G G50C C61A to A14U U47A, the yeast fitness falls from 0.636 to 0.575.

A14U U26G A36G C60A gave a yeast fitness of at most 0.5.
